ChEMBL document CHEMBL5236612, “Heterobivalent Inhibitors of Acetyl-CoA Carboxylase: Drug Target Residence Time and Time-Dependent Antibacterial Activity” (J Med Chem, 2022)
In brackets after ≈: the same amount, converted by molar mass. Activity calls are given as the source filed them. The rule behind the calls is not given here.

Experiments:
[1] = Inhibition of Escherichia coli ACC expressed in Escherichia coli BL21(DE3) pLysS incubated for 45 mins in presence of ATP and acetyl coA by fluorescence polarization assay
In short: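 E. coli BC (1 nM), biotinylated BCCP (2 nM) and CT (1 nM), His-tag purified then size-exclusion purified, preincubated with inhibitor in 100 mM HEPES pH 8.0, 15 mM KHCO3, 20 mM MgCl2. ADP detected by Transcreener fluorescence polarization; Morrison fit for Ki when tight binding; triplicate.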

Escherichia coli [2] = experiment: Antibacterial activity against Escherichia coli K12 incubated for 24 hrs by microbroth dilution method; type: functional
Escherichia coli [3] = experiment: Antibacterial activity against Escherichia coli incubated for 24 hrs in presence of PMBN by microbroth dilution method; type: functional
Escherichia coli [4] = experiment: Antibacterial activity against acrAB knockout Escherichia coli MG1655 incubated for 24 hrs by microbroth dilution method; type: functional
Escherichia coli [5] = experiment: Antibacterial activity against acrAB knockout Escherichia coli MG1655 incubated for 24 hrs in presence of PMBN by microbroth dilution method; type: functional
Escherichia coli [6] = experiment: Antibacterial activity against tolC knockout Escherichia coli incubated for 24 hrs in presence of PMBN by microbroth dilution method; type: functional
Escherichia coli [7] = experiment: (§1) Displacement of 11-(4-(22-(2,4-dibromo-3-(2,7-diaminopyrido[2,3-d]pyrimidin-6-yl)phenoxy)-5,8,11,14,17,20-hexaoxadocos-1-yl)-1H-1,2,3-triazol-1-yl)-N-((1S)-3-(((2S)-3-methyl-1-((3R,4S)-4-methyl-2,5-dioxopyrrolidin-3-yl)-1-oxobutan-2-yl)amino)-3-oxo-1-phenylpropyl)undecanamide from Escherichia coli ACC expressed in Escherichia coli BL21(DE3) pLysS at 100 uM preincubated for 1 hr followed by compound addition by LC-MS/MS method
In short: (§2)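 Purified E. coli ACC (1 μM), in 100 mM HEPES pH 8.0 with 15 mM KHCO3 and 20 mM MgCl2, was held 1 h at 22 °C with equimolar heterobivalent inhibitor. Competitor was then added: 100 μM of one warhead alone, or 50 μM each of both warheads together. At timed points, aliquots were spun through G-25 gel filtration columns in 10 mM ammonium formate pH 8.0. Flow-through was denatured in 50% MeCN and bound inhibitor quantified by LC-MS/MS. Dissociation rate came from a single-exponential fit.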

Escherichia coli [8] = experiment: Antibacterial activity against Escherichia coli harbouring TolC-deficient mutant assessed as post antibiotic effect by measuring time required for increase in 1 log10 CFU/ml of bacteria at 8 times MIC incubated for 1 hr followed by compound washout and measured for 16 hrs; type: functional
Escherichia coli [9] = experiment: Antibacterial activity against Escherichia coli harbouring TolC-deficient mutant assessed as post antibiotic effect by measuring time required for increase in 1 log10 CFU/ml of bacteria at 16 times MIC incubated for 1 hr followed by compound washout and measured for 16 hrs; type: functional
Escherichia coli [10] = experiment: Antibacterial activity against Escherichia coli harbouring TolC-deficient mutant assessed as post antibiotic effect by measuring time required for increase in 1 log10 CFU/ml of bacteria at 32 times MIC incubated for 1 hr followed by compound washout and measured for 16 hrs; type: functional
Escherichia coli [11] = experiment: as §1, with “50” for “100”, “hr in presence of Moiramide-B” for “hr”; in short: as §2
Escherichia coli [12] = experiment: as §1, with “50” for “100”, “hr in presence of 6-(2,6-dibromophenyl)pyrido[2,3-d]pyrimidine-2,7-diamine” for “hr”; in short: as §2
Escherichia coli [13] = experiment: Antibacterial activity against tolC knockout Escherichia coli incubated for 24 hrs by microbroth dilution method; type: functional
Escherichia coli [14] = experiment: Additive antibacterial activity against Escherichia coli harbouring TolC-deficient mutant assessed as fractional inhibitory concentration index; type: functional
In short: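 Checkerboard MIC of two compounds combined against tolC-knockout E. coli, without PMBN; FIC index derived from combination MICs.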

Escherichia coli [15] = experiment: Synergistic antibacterial activity against Escherichia coli harbouring TolC-deficient mutant assessed as fractional inhibitory concentration index at […] in presence of PMBN; type: functional; conditions: dose 0.025 µM
[16] = Inhibition of Escherichia coli ACC expressed in Escherichia coli BLR(DE3) cells
[17] = Inhibition of Escherichia coli biotin carboxylase in presence of ATP and NADH by UV-Vis spectrophotometric assay
[18] = Inhibition of Escherichia coli ACC incubated for 5 mins
In short: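 ACC reconstituted from 1 nM BC, 2 nM biotinylated BCCP and 1 nM CT (His-tagged E. coli proteins) in 100 mM HEPES pH 8.0 with 15 mM KHCO3 and 20 mM MgCl2. Enzyme was mixed with inhibitor or DMSO, and reactions were started with 10 μM ATP and 200 μM acetyl-CoA. ADP formed was read by Transcreener fluorescence polarization after a 45 min endpoint.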

| Structure (SMILES) | IC50 [1] | MIC (Escherichia coli [2]) | MIC (Escherichia coli [5]) | MIC (Escherichia coli [6]) | Activity (Escherichia coli [7]) | MIC (Escherichia coli [13]) | other results |
| --- | --- | --- | --- | --- | --- | --- | --- |
| CC(C)[C@H](NC(=O)C[C@H](NC(=O)CCCCCCCCCCN=[N+]=[N-])c1ccccc1)C(=O)[C@@H]1C(=O)NC(=O)[C@H]1C | 74 nM | > 25 µM | 1.56 µM | 0.2 µM |  |  | MIC (Escherichia coli [3]): 12.5 µM; MIC (Escherichia coli [4]): > 25 µM |
| CC(C)[C@H](NC(=O)C[C@H](NC(=O)CCCCCCCCCCn1cc(CCCCOCCOCCOCCOCCOCCOCCOCCOCCOCCOCCOCCOCCOCCOCCOCCOc2ccc(Br)c(-c3cc4cnc(N)nc4nc3N)c2Br)nn1)c1ccccc1)C(=O)[C@@H]1C(=O)NC(=O)[C@H]1C |  | > 25 µM | 12.5 µM | 1.56 µM | inactive |  | Ki [1]: 0.33 nM; PAE (Escherichia coli [8]): 1.9 h; PAE (Escherichia coli [9]): 3.8 h; PAE (Escherichia coli [10]): 4.6 h; Activity (Escherichia coli [11]): Active; Activity (Escherichia coli [12]): Active |
| C#CCCCCOCCOCCOCCOCCOCCOCCOCCOCCOCCOCCOCCOCCOCCOCCOCCOCCOCCOCCOc1ccc(Br)c(-c2cc3cnc(N)nc3nc2N)c1Br | 126 nM |  | > 25 µM | 12.5 µM |  | > 25 µM |  |
| C#CCCCCOCCOCCOCCOc1ccc(Br)c(-c2cc3cnc(N)nc3nc2N)c1Br | 19 nM | > 25 µM | 3.13 µM | 1.56 µM |  |  |  |
| C/C=C/C=C/C(=O)N[C@@H](CC(=O)N[C@H](C(=O)[C@@H]1C(=O)NC(=O)[C@H]1C)C(C)C)c1ccccc1 | 4.5 nM | > 25 µM | 0.39 µM | 0.1 µM | inactive | 1.56 µM (≈ 0.708 µg/mL) | MIC (Escherichia coli [3]): 3.13 µM; MIC (Escherichia coli [4]): 25 µM (≈ 11.3 µg/mL); fractional inhibitory concentration index (FICI) (Escherichia coli [14]): 0.5; FIC (Escherichia coli [15]): 0.38; Activity (Escherichia coli [12]): Active; IC50 [16]: 6 nM |
| CC(C)[C@H](NC(=O)C[C@H](NC(=O)CCCCCCCCCCn1cc(CCCCOCCOCCOCCOCCOCCOCCOc2ccc(Br)c(-c3cc4cnc(N)nc4nc3N)c2Br)nn1)c1ccccc1)C(=O)[C@@H]1C(=O)NC(=O)[C@H]1C |  | > 25 µM | 3.13 µM | 0.39 µM |  |  | Ki [1]: 0.25 nM; MIC (Escherichia coli [3]): > 25 µM; MIC (Escherichia coli [4]): > 25 µM; PAE (Escherichia coli [8]): 1.7 h; PAE (Escherichia coli [9]): 1.7 h; PAE (Escherichia coli [10]): 3.4 h |
| CC(C)[C@H](NC(=O)C[C@H](NC(=O)CCCCCCCCCCn1cc(CCCCOc2ccc(Br)c(-c3cc4cnc(N)nc4nc3N)c2Br)nn1)c1ccccc1)C(=O)[C@@H]1C(=O)NC(=O)[C@H]1C | 1.81 nM | > 25 µM | 12.5 µM | 0.78 µM | inactive |  | PAE (Escherichia coli [8]): 1.9 h; PAE (Escherichia coli [9]): 2.2 h; PAE (Escherichia coli [10]): 3.8 h; Activity (Escherichia coli [11]): Active; Activity (Escherichia coli [12]): Active |
| C#CCCCCOCCOCCOCCOCCOCCOCCOCCOCCOCCOCCOCCOCCOCCOCCOCCOc1ccc(Br)c(-c2cc3cnc(N)nc3nc2N)c1Br | 64 nM | > 25 µM | > 25 µM | 12.5 µM |  | 25 µM (≈ 28.8 µg/mL) |  |
| COc1ccc(Br)c(-c2cc3cnc(N)nc3nc2N)c1Br |  |  |  |  |  |  | IC50 [17]: ≤ 250 nM |
| CC(C)[C@H](NC(=O)C[C@H](NC(=O)CCCCCCCCCCn1cc(CCCCOCCOCCOCCOCCOCCOCCOCCOCCOCCOCCOCCOCCOc2ccc(Br)c(-c3cc4cnc(N)nc4nc3N)c2Br)nn1)c1ccccc1)C(=O)[C@@H]1C(=O)NC(=O)[C@H]1C |  | > 25 µM | 6.25 µM | 1.56 µM | inactive |  | Ki [1]: 0.18 nM; PAE (Escherichia coli [8]): 2.1 h; PAE (Escherichia coli [9]): 2.6 h; PAE (Escherichia coli [10]): 3.6 h; Activity (Escherichia coli [11]): Active; Activity (Escherichia coli [12]): Active |
| C#CCCCCOCCOCCOCCOCCOCCOCCOc1ccc(Br)c(-c2cc3cnc(N)nc3nc2N)c1Br | 32 nM | > 25 µM | 6.25 µM |  |  |  |  |
| Nc1ncc2cc(-c3c(Br)ccc(OCCO)c3Br)c(N)nc2n1 |  |  |  |  |  |  | IC50 [17]: 550 nM |
| COc1cc(Br)c(-c2cc3cnc(N)nc3nc2N)c(Br)c1 |  |  |  |  |  |  | IC50 [17]: 1200 nM |
| C#CCCCCOCCOCCOCCOCCOCCOCCOc1cc(Br)c(-c2cc3cnc(N)nc3nc2N)c(Br)c1 | 849 nM |  | > 25 µM | > 25 µM |  |  |  |
| C#CCCCCOc1ccc(Br)c(-c2cc3cnc(N)nc3nc2N)c1Br | ≤ 1 nM | > 25 µM | 0.78 µM | 0.78 µM |  | 1.56 µM (≈ 0.766 µg/mL) | MIC (Escherichia coli [3]): 12.5 µM; MIC (Escherichia coli [4]): > 25 µM |
| Nc1ncc2cc(-c3c(Br)cccc3Br)c(N)nc2n1 |  |  |  |  | inactive | 1.56 µM (≈ 0.616 µg/mL) | fractional inhibitory concentration index (FICI) (Escherichia coli [14]): 0.5; Activity (Escherichia coli [11]): Active; IC50 [18]: < 5 nM |
| Nc1ncc2cc(-c3c(Br)cc(OCCO)cc3Br)c(N)nc2n1 |  |  |  |  |  |  | IC50 [17]: 730 nM |
| CC(C)[C@H](NC(=O)C[C@H](NC(=O)CCCCCCCCCCn1cc(CCCCOCCOCCOCCOCCOCCOCCOCCOCCOCCOc2ccc(Br)c(-c3cc4cnc(N)nc4nc3N)c2Br)nn1)c1ccccc1)C(=O)[C@@H]1C(=O)NC(=O)[C@H]1C |  | > 25 µM | 3.13 µM | 0.78 µM | inactive |  | Ki [1]: 0.31 nM; PAE (Escherichia coli [8]): 1.2 h; PAE (Escherichia coli [9]): 1.8 h; PAE (Escherichia coli [10]): 3.4 h; Activity (Escherichia coli [11]): Active; Activity (Escherichia coli [12]): Active |
| C#CCCCCOCCOCCOCCOCCOCCOCCOCCOCCOCCOc1ccc(Br)c(-c2cc3cnc(N)nc3nc2N)c1Br | 98 nM | > 25 µM | 15 µM | 12.5 µM |  | 25 µM (≈ 22.2 µg/mL) |  |
| CC(C)[C@H](NC(=O)C[C@H](NC(=O)CCCCCCCCCCn1cc(CCCCOCCOCCOCCOCCOCCOCCOc2cc(Br)c(-c3cc4cnc(N)nc4nc3N)c(Br)c2)nn1)c1ccccc1)C(=O)[C@@H]1C(=O)NC(=O)[C@H]1C | 3.53 nM |  | > 25 µM | 0.78 µM |  | 6.25 µM (≈ 8.28 µg/mL) |  |
| C#CCCCCOCCOCCOCCOCCOCCOCCOCCOCCOCCOCCOCCOCCOc1ccc(Br)c(-c2cc3cnc(N)nc3nc2N)c1Br | 82 nM | > 25 µM | > 25 µM |  |  | 25 µM (≈ 25.5 µg/mL) |  |
| CC(C)[C@H](NC(=O)C[C@H](NC(=O)CCCCCCCCCCn1cc(CCCCOCCOCCOCCOc2ccc(Br)c(-c3cc4cnc(N)nc4nc3N)c2Br)nn1)c1ccccc1)C(=O)[C@@H]1C(=O)NC(=O)[C@H]1C |  | > 25 µM | 6.25 µM | 0.78 µM | inactive | 3.13 µM (≈ 3.73 µg/mL) | Ki [1]: 0.26 nM; PAE (Escherichia coli [8]): 1 h; PAE (Escherichia coli [9]): 1.2 h; PAE (Escherichia coli [10]): 2.6 h; Activity (Escherichia coli [11]): Active; Activity (Escherichia coli [12]): Active |
